Experimental data published in ChEMBL document CHEMBL4138201, “Synthesis and biological evaluation of sulfur-containing shikonin oxime derivatives as potential antineoplastic agents” (Eur J Med Chem, 2018).

System: MGC-803
Experiment: Cytotoxicity against human MGC803 cells after 48 hrs by MTT assay
Format: functional, cell-based
Conditions: MGC-803, 48 h
How it was run: (§1)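 MTT colorimetric assay. Shikonin and 5-fluorouracil served as reference agents. IC₅₀ obtained by linear regression of each compound's concentration–response curve.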

**Q.** For `COc1cc(C(CC=C(C)C)SC(=O)c2ccccc2F)c(OC)c2c1/C(=N/O)C=C/C2=N\O` (stereo not given), which IC50 is on record?
**A.** The IC50 was 1.52 µM.

**Q.** Which IC50 does the source give for `COc1ccc(C(=O)S[C@H](CC=C(C)C)c2cc(OC)c3c(c2OC)/C(=N/O)C=C/C3=N\O)cc1OC` here?
**A.** Its IC50 is 1.57 µM.

**Q.** For `COc1cc([C@@H](CC=C(C)C)SCCC(C)C)c(OC)c2c1/C(=N/O)C=C/C2=N\O`, which IC50 is on record?
**A.** The IC50 was 5.87 µM.

**Q.** Which IC50 does the source give for `COc1cc(C(CC=C(C)C)SC(=O)c2cccc(Cl)c2)c(OC)c2c1/C(=N/O)C=C/C2=N\O` (stereo not given) here?
**A.** Its IC50 is 8.73 µM.

**Q.** With `CCC(=O)SC(CC=C(C)C)c1cc(OC)c2c(c1OC)/C(=N/O)C=C/C2=N\O` (stereo not given) as the molecule, how does the IC50 read?
**A.** The IC50 was 3.06 µM.

**Q.** For `O=c1[nH]cc(F)c(=O)[nH]1` [FLUOROURACIL], which IC50 is on record?
**A.** Its IC50 is over 50 µM.

**Q.** For `CCCCCCCCCSC(CC=C(C)C)c1cc(OC)c2c(c1OC)/C(=N/O)C=C/C2=N\O` (stereo not given), which IC50 is on record?
**A.** Its IC50 is 9.86 µM.

**Q.** Which IC50 does the source give for `COc1cccc(C(=O)SC(CC=C(C)C)c2cc(OC)c3c(c2OC)/C(=N/O)C=C/C3=N\O)c1` (stereo not given) here?
**A.** Its IC50 is 4.25 µM.

**Q.** For `COc1cc(C(CC=C(C)C)SC(=O)c2ccccc2Cl)c(OC)c2c1/C(=N/O)C=C/C2=N\O` (stereo not given), which IC50 is on record?
**A.** Its IC50 is 1.69 µM.

**Q.** Which IC50 does the source give for `COc1ccc(C(=O)S[C@@H](CC=C(C)C)c2cc(OC)c3c(c2OC)/C(=N/O)C=C/C3=N\O)cc1OC` here?
**A.** Its IC50 is 1.12 µM.

**Q.** Which IC50 does the source give for `COc1cc(C(CC=C(C)C)SC(=O)c2ccc(N)cc2)c(OC)c2c1/C(=N/O)C=C/C2=N\O` (stereo not given) here?
**A.** Its IC50 is 2.45 µM.

System: Bel-7402
Experiment: Cytotoxicity against human Bel7402 cells after 48 hrs by MTT assay
Format: functional, cell-based
Conditions: Bel-7402, 48 h
How it was run: as §1

**Q.** For `COc1cc(C(CC=C(C)C)SC(=O)c2ccccc2F)c(OC)c2c1/C(=N/O)C=C/C2=N\O` (stereo not given), which IC50 is on record?
**A.** Its IC50 is 1.34 µM.

**Q.** Which IC50 does the source give for `COc1ccc(C(=O)S[C@H](CC=C(C)C)c2cc(OC)c3c(c2OC)/C(=N/O)C=C/C3=N\O)cc1OC` here?
**A.** Its IC50 is 1.16 µM.

**Q.** With `COc1cc([C@@H](CC=C(C)C)SCCC(C)C)c(OC)c2c1/C(=N/O)C=C/C2=N\O` as the molecule, how does the IC50 read?
**A.** The IC50 was 8.95 µM.

**Q.** With `COc1cc(C(CC=C(C)C)SC(=O)c2cccc(Cl)c2)c(OC)c2c1/C(=N/O)C=C/C2=N\O` (stereo not given) as the molecule, how does the IC50 read?
**A.** The IC50 was 12.1 µM.

**Q.** With `CCC(=O)SC(CC=C(C)C)c1cc(OC)c2c(c1OC)/C(=N/O)C=C/C2=N\O` (stereo not given) as the molecule, how does the IC50 read?
**A.** The IC50 was 2.73 µM.

**Q.** With `O=c1[nH]cc(F)c(=O)[nH]1` [FLUOROURACIL] as the molecule, how does the IC50 read?
**A.** Its IC50 is 20.9 µM.

**Q.** Which IC50 does the source give for `CCCCCCCCCSC(CC=C(C)C)c1cc(OC)c2c(c1OC)/C(=N/O)C=C/C2=N\O` (stereo not given) here?
**A.** Its IC50 is 13.8 µM.

**Q.** With `COc1cccc(C(=O)SC(CC=C(C)C)c2cc(OC)c3c(c2OC)/C(=N/O)C=C/C3=N\O)c1` (stereo not given) as the molecule, how does the IC50 read?
**A.** Its IC50 is 5.54 µM.

**Q.** For `COc1cc(C(CC=C(C)C)SC(=O)c2ccccc2Cl)c(OC)c2c1/C(=N/O)C=C/C2=N\O` (stereo not given), which IC50 is on record?
**A.** The IC50 was 0.87 µM.

**Q.** For `COc1ccc(C(=O)S[C@@H](CC=C(C)C)c2cc(OC)c3c(c2OC)/C(=N/O)C=C/C3=N\O)cc1OC`, which IC50 is on record?
**A.** Its IC50 is 0.85 µM.

**Q.** For `COc1cc(C(CC=C(C)C)SC(=O)c2ccc(N)cc2)c(OC)c2c1/C(=N/O)C=C/C2=N\O` (stereo not given), which IC50 is on record?
**A.** The IC50 was 1.26 µM.

System: not listed separately
Experiment: Cytotoxicity against human HSF cells after 48 hrs by MTT assay
Format: cell-based
Conditions: not given
How it was run: as §1

**Q.** With `COc1cc(C(CC=C(C)C)SC(=O)c2ccccc2F)c(OC)c2c1/C(=N/O)C=C/C2=N\O` (stereo not given) as the molecule, how does the IC50 read?
**A.** The IC50 was over 50 µM.

**Q.** For `COc1ccc(C(=O)S[C@H](CC=C(C)C)c2cc(OC)c3c(c2OC)/C(=N/O)C=C/C3=N\O)cc1OC`, which IC50 is on record?
**A.** The IC50 was over 50 µM.

**Q.** For `COc1cc([C@@H](CC=C(C)C)SCCC(C)C)c(OC)c2c1/C(=N/O)C=C/C2=N\O`, which IC50 is on record?
**A.** Its IC50 is over 50 µM.

**Q.** With `COc1cc(C(CC=C(C)C)SC(=O)c2cccc(Cl)c2)c(OC)c2c1/C(=N/O)C=C/C2=N\O` (stereo not given) as the molecule, how does the IC50 read?
**A.** The IC50 was over 50 µM.

**Q.** For `CCC(=O)SC(CC=C(C)C)c1cc(OC)c2c(c1OC)/C(=N/O)C=C/C2=N\O` (stereo not given), which IC50 is on record?
**A.** The IC50 was over 50 µM.

**Q.** For `O=c1[nH]cc(F)c(=O)[nH]1` [FLUOROURACIL], which IC50 is on record?
**A.** The IC50 was over 50 µM.

**Q.** For `CCCCCCCCCSC(CC=C(C)C)c1cc(OC)c2c(c1OC)/C(=N/O)C=C/C2=N\O` (stereo not given), which IC50 is on record?
**A.** The IC50 was over 50 µM.

**Q.** With `COc1cccc(C(=O)SC(CC=C(C)C)c2cc(OC)c3c(c2OC)/C(=N/O)C=C/C3=N\O)c1` (stereo not given) as the molecule, how does the IC50 read?
**A.** The IC50 was over 50 µM.

**Q.** For `COc1cc(C(CC=C(C)C)SC(=O)c2ccccc2Cl)c(OC)c2c1/C(=N/O)C=C/C2=N\O` (stereo not given), which IC50 is on record?
**A.** Its IC50 is over 50 µM.

**Q.** Which IC50 does the source give for `COc1ccc(C(=O)S[C@@H](CC=C(C)C)c2cc(OC)c3c(c2OC)/C(=N/O)C=C/C3=N\O)cc1OC` here?
**A.** Its IC50 is over 50 µM.

**Q.** With `COc1cc(C(CC=C(C)C)SC(=O)c2ccc(N)cc2)c(OC)c2c1/C(=N/O)C=C/C2=N\O` (stereo not given) as the molecule, how does the IC50 read?
**A.** The IC50 was over 50 µM.

System: HCT-15
Experiment: Cytotoxicity against human HCT15 cells after 48 hrs by MTT assay
Format: functional, cell-based
Conditions: HCT-15, 48 h
How it was run: as §1

**Q.** Which IC50 does the source give for `COc1cc(C(CC=C(C)C)SC(=O)c2ccccc2F)c(OC)c2c1/C(=N/O)C=C/C2=N\O` (stereo not given) here?
**A.** Its IC50 is 0.62 µM.

**Q.** Which IC50 does the source give for `COc1ccc(C(=O)S[C@H](CC=C(C)C)c2cc(OC)c3c(c2OC)/C(=N/O)C=C/C3=N\O)cc1OC` here?
**A.** The IC50 was 0.84 µM.

**Q.** Which IC50 does the source give for `COc1cc([C@@H](CC=C(C)C)SCCC(C)C)c(OC)c2c1/C(=N/O)C=C/C2=N\O` here?
**A.** The IC50 was 1.94 µM.

**Q.** With `COc1cc(C(CC=C(C)C)SC(=O)c2cccc(Cl)c2)c(OC)c2c1/C(=N/O)C=C/C2=N\O` (stereo not given) as the molecule, how does the IC50 read?
**A.** The IC50 was 2.64 µM.

**Q.** Which IC50 does the source give for `CCC(=O)SC(CC=C(C)C)c1cc(OC)c2c(c1OC)/C(=N/O)C=C/C2=N\O` (stereo not given) here?
**A.** The IC50 was 1.35 µM.

**Q.** Which IC50 does the source give for `O=c1[nH]cc(F)c(=O)[nH]1` [FLUOROURACIL] here?
**A.** The IC50 was 7.53 µM.

**Q.** With `CCCCCCCCCSC(CC=C(C)C)c1cc(OC)c2c(c1OC)/C(=N/O)C=C/C2=N\O` (stereo not given) as the molecule, how does the IC50 read?
**A.** Its IC50 is 4.09 µM.

**Q.** Which IC50 does the source give for `COc1cccc(C(=O)SC(CC=C(C)C)c2cc(OC)c3c(c2OC)/C(=N/O)C=C/C3=N\O)c1` (stereo not given) here?
**A.** Its IC50 is 1.67 µM.

**Q.** For `COc1cc(C(CC=C(C)C)SC(=O)c2ccccc2Cl)c(OC)c2c1/C(=N/O)C=C/C2=N\O` (stereo not given), which IC50 is on record?
**A.** The IC50 was 0.53 µM.

**Q.** Which IC50 does the source give for `COc1ccc(C(=O)S[C@@H](CC=C(C)C)c2cc(OC)c3c(c2OC)/C(=N/O)C=C/C3=N\O)cc1OC` here?
**A.** Its IC50 is 0.38 µM.

**Q.** Which IC50 does the source give for `COc1cc(C(CC=C(C)C)SC(=O)c2ccc(N)cc2)c(OC)c2c1/C(=N/O)C=C/C2=N\O` (stereo not given) here?
**A.** The IC50 was 1.68 µM.

System: MCF7
Experiment: Cytotoxicity against human MCF7 cells after 48 hrs by MTT assay
Format: functional, cell-based
Conditions: MCF7, 48 h
How it was run: as §1

**Q.** Which IC50 does the source give for `COc1cc(C(CC=C(C)C)SC(=O)c2ccccc2F)c(OC)c2c1/C(=N/O)C=C/C2=N\O` (stereo not given) here?
**A.** The IC50 was 23 µM.

**Q.** Which IC50 does the source give for `COc1ccc(C(=O)S[C@H](CC=C(C)C)c2cc(OC)c3c(c2OC)/C(=N/O)C=C/C3=N\O)cc1OC` here?
**A.** The IC50 was 19.5 µM.

**Q.** Which IC50 does the source give for `COc1cc([C@@H](CC=C(C)C)SCCC(C)C)c(OC)c2c1/C(=N/O)C=C/C2=N\O` here?
**A.** The IC50 was 39.4 µM.

**Q.** For `COc1cc(C(CC=C(C)C)SC(=O)c2cccc(Cl)c2)c(OC)c2c1/C(=N/O)C=C/C2=N\O` (stereo not given), which IC50 is on record?
**A.** The IC50 was 42.9 µM.

**Q.** With `CCC(=O)SC(CC=C(C)C)c1cc(OC)c2c(c1OC)/C(=N/O)C=C/C2=N\O` (stereo not given) as the molecule, how does the IC50 read?
**A.** Its IC50 is 26.1 µM.

**Q.** For `O=c1[nH]cc(F)c(=O)[nH]1` [FLUOROURACIL], which IC50 is on record?
**A.** The IC50 was 29 µM.

**Q.** For `CCCCCCCCCSC(CC=C(C)C)c1cc(OC)c2c(c1OC)/C(=N/O)C=C/C2=N\O` (stereo not given), which IC50 is on record?
**A.** Its IC50 is 37.8 µM.

**Q.** For `COc1cccc(C(=O)SC(CC=C(C)C)c2cc(OC)c3c(c2OC)/C(=N/O)C=C/C3=N\O)c1` (stereo not given), which IC50 is on record?
**A.** The IC50 was 35.2 µM.

**Q.** Which IC50 does the source give for `COc1cc(C(CC=C(C)C)SC(=O)c2ccccc2Cl)c(OC)c2c1/C(=N/O)C=C/C2=N\O` (stereo not given) here?
**A.** Its IC50 is 19.2 µM.

**Q.** Which IC50 does the source give for `COc1ccc(C(=O)S[C@@H](CC=C(C)C)c2cc(OC)c3c(c2OC)/C(=N/O)C=C/C3=N\O)cc1OC` here?
**A.** The IC50 was 15.2 µM.

**Q.** With `COc1cc(C(CC=C(C)C)SC(=O)c2ccc(N)cc2)c(OC)c2c1/C(=N/O)C=C/C2=N\O` (stereo not given) as the molecule, how does the IC50 read?
**A.** Its IC50 is 19.4 µM.
